Assay results as given in ChEMBL document CHEMBL4689842, “EUbOPEN Chemogenomics Library wave 1” (2021).

Columns and labels:
Assay type in all cases: toxicity, cell-based
[1] = system: U2OS; test: Multiplex assay against U2OS; settings: human
Procedure, shortened: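 Live cells carried four stains from seeding: Hoechst33342, BioTracker Green Microtubule Cytoskeleton Dye, MitoTracker Red and Annexin V Alexa Fluor 680. They were imaged on a CQ1 microscope at 37°C and 5% CO2 after compound addition. Using CellPathfinder machine-learning gating, cells were split into Hoechst high-intensity objects or normal cells, normal cells into healthy, pyknosed or fragmented nuclei, and pyknosed cells into mitotic or apoptotic; tubulin, mitochondrial-mass and membrane-permeability phenotypes are per cents of healthy-nucleus cells.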

[2] = system: HEK-293T; test: Incucyte cell viability with HEK293T; settings: human, 10 µM, compound concentration 10 uM; also: filed as whole numbers so only -1 and 0 and 1 occur
[3] = system: U2OS; test: Incucyte cell viability with U2OS; settings: human, 10 µM, compound concentration 10 uM; also: filed as whole numbers so only -1 and 0 and 1 occur
[4] = 24 h, 10 µM, compound concentration 10 uM, replicate 1
[5] = 24 h, 10 µM, compound concentration 10 uM, replicate 2
[6] = 48 h, 1 µM, compound concentration 1 uM, replicate 1
[7] = 48 h, 1 µM, compound concentration 1 uM, replicate 2
[8] = 48 h, 10 µM, compound concentration 10 uM, replicate 1
[9] = 48 h, 10 µM, compound concentration 10 uM, replicate 2
[10] = 0 h, replicate number 1, timepoint 0 hours
[11] = 12 h, replicate number 1, timepoint 12 hours
[12] = 18 h, replicate number 1, timepoint 18 hours
[13] = 24 h, replicate number 1, timepoint 24 hours

Question: What does the source list for `CCCCN(CC)c1nc(C)nc2c1c(C)cn2-c1c(C)cc(C)cc1C.Cl`?
Answer: Population Pyknosed Nuclei (%) [1, 4]: 17%; Population Tubulin-Different-Phenotype (%) [1, 4]: 26%; Total Cell Count [1, 4]: 152; Population Apoptotic (%) [1, 5]: 25%; Population Fragmented Nuclei (%) [1, 5]: 8%; Population Healthy Nuclei (%) [1, 5]: 80%; Population Hoechst High Intensity Objects (%) [1, 5]: 4%; Population Membrane Permeable-Phenotype (%) [1, 5]: 3%; Population Mitochondria Different-Phenotype (%) [1, 5]: 54%; Population Mitotic Cells (%) [1, 5]: 75%; Population Normal (%) [1, 5]: 95%; Population Pyknosed Nuclei (%) [1, 5]: 11%; Population Tubulin-Different-Phenotype (%) [1, 5]: 21%; Total Cell Count [1, 5]: 74; Population Apoptotic (%) [1, 6]: 27%; Population Fragmented Nuclei (%) [1, 6]: 5%; Population Healthy Nuclei (%) [1, 6]: 86%; Population Hoechst High Intensity Objects (%) [1, 6]: 3%; Population Membrane Permeable-Phenotype (%) [1, 6]: 0%; Population Mitochondria Different-Phenotype (%) [1, 6]: 10%; Population Mitotic Cells (%) [1, 6]: 72%; Population Normal (%) [1, 6]: 96%; Population Pyknosed Nuclei (%) [1, 6]: 7%; Population Tubulin-Different-Phenotype (%) [1, 6]: 7%; Total Cell Count [1, 6]: 253; Population Apoptotic (%) [1, 7]: 28%; Population Fragmented Nuclei (%) [1, 7]: 8%; Population Healthy Nuclei (%) [1, 7]: 82%; Population Hoechst High Intensity Objects (%) [1, 7]: 1%; Population Membrane Permeable-Phenotype (%) [1, 7]: 8%; Population Mitochondria Different-Phenotype (%) [1, 7]: 14%; Population Mitotic Cells (%) [1, 7]: 71%; Population Normal (%) [1, 7]: 98%; Population Pyknosed Nuclei (%) [1, 7]: 8%; Population Tubulin-Different-Phenotype (%) [1, 7]: 13%; Total Cell Count [1, 7]: 170; Population Apoptotic (%) [1, 8]: 39%; Population Fragmented Nuclei (%) [1, 8]: 18%; Population Healthy Nuclei (%) [1, 8]: 68%; Population Hoechst High Intensity Objects (%) [1, 8]: 6%; Population Membrane Permeable-Phenotype (%) [1, 8]: 4%; Population Mitochondria Different-Phenotype (%) [1, 8]: 30%; Population Mitotic Cells (%) [1, 8]: 60%; Population Normal (%) [1, 8]: 93%; Population Pyknosed Nuclei (%) [1, 8]: 12%; Population Tubulin-Different-Phenotype (%) [1, 8]: 26%; Total Cell Count [1, 8]: 192; Population Apoptotic (%) [1, 9]: 38%; Population Fragmented Nuclei (%) [1, 9]: 9%; Population Healthy Nuclei (%) [1, 9]: 71%; Population Hoechst High Intensity Objects (%) [1, 9]: 5%; Population Membrane Permeable-Phenotype (%) [1, 9]: 6%; Population Mitochondria Different-Phenotype (%) [1, 9]: 38%; Population Mitotic Cells (%) [1, 9]: 61%; Population Normal (%) [1, 9]: 94%; Population Pyknosed Nuclei (%) [1, 9]: 18%; Population Tubulin-Different-Phenotype (%) [1, 9]: 12%; Total Cell Count [1, 9]: 119; Growth Rate [2, 10]: 0; Growth Rate ([2]; 6 h, replicate number 1, timepoint 6 hours): 0; Growth Rate [2, 11]: 0; Growth Rate [2, 12]: 0; Growth Rate [2, 13]: 0; Growth Rate [3, 10]: 0; Growth Rate ([3]; 6 h, replicate number 2, timepoint 6 hours): 1; Growth Rate [3, 11]: 0; Growth Rate [3, 12]: 0; Growth Rate ([3]; 18 h, replicate number 2, timepoint 18 hours): 1; Growth Rate [3, 13]: 0; Growth Rate ([3]; 24 h, replicate number 2, timepoint 24 hours): 1
